Data on one compound can be found in ChEMBL document CHEMBL1127783, “Sugar-linked dithiocarbamates as modulators of metabolic and genotoxic properties of N-nitroso compounds” (J Med Chem, 1994).

The species entered for experiment [1] is Rattus norvegicus. The experiment can be described thus: Tested in vitro for N-nitrosodimethylamine (NDMA) demethylase activity at 0.1 mM for 0 mM concentration of acetaldehyde. Format: functional. An outline of the steps:
(§1)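 Liver microsomal fraction from untreated male Sprague–Dawley rats with NADPH-generating system. NDMA substrate 0.1–1 mM; test compound 2–20 mM or DDTC 2 mM added. Formaldehyde and acetaldehyde formed measured as (2,4-dinitrophenyl)hydrazones. Mean ± SD of three separate experiments.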

For experiment [2], the species on record is Rattus norvegicus. In words: Tested in vitro for N-nitrosodimethylamine (NDMA) demethylase activity at 0.1 mM for 2 mM concentration of acetaldehyde. Format: functional. An outline of the steps:
as §1

For experiment [3], the species on record is Rattus norvegicus. The experiment can be described thus: Tested in vitro for N-nitrosodimethylamine (NDMA) demethylase activity at 0.5 mM for 2 mM concentration of acetaldehyde. Format: functional. An outline of the steps:
as §1

The species entered for experiment [4] is Rattus norvegicus. The experiment can be described thus: Tested in vitro for N-nitrosodimethylamine (NDMA) demethylase activity at 1 mM for 2 mM concentration of acetaldehyde. Format: functional. An outline of the steps: as §1
Experiment [5] is filed under the species Rattus norvegicus. The experiment can be described thus: Tested in vitro for N-nitrosodimethylamine (NDMA) demethylase activity at 0.1 mM for 0 mM concentration of formaldehyde. The class given is functional. An outline of the steps: as §1
Experiment [6] is filed under the species Rattus norvegicus. In words: Tested in vitro for N-nitrosodimethylamine (NDMA) demethylase activity at 0.1 mM for 2 mM concentration of formaldehyde. Format: functional. An outline of the steps:
as §1

For experiment [7], the species on record is Rattus norvegicus. In words: Tested in vitro for N-nitrosodimethylamine (NDMA) demethylase activity at 0.5 mM for 2 mM concentration of formaldehyde. The class given is functional. An outline of the steps:
as §1

Experiment [8] is filed under the species Rattus norvegicus. In words: Tested in vitro for N-nitrosodimethylamine (NDMA) demethylase activity at 1 mM for 2 mM concentration of formaldehyde. The class given is functional. An outline of the steps: as §1
Experiment [9] has as its system Rattus norvegicus. In words: Tested for exhalation of 14CO2 of compound (1.5mmol/kg, ip) was administered 1 h before and 5 h after the treatment of [14C]NDEA (28 mg/kg, 5 microCi/kg, ip) in experiment number 1. The class given is functional. An outline of the steps:
(§2)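 Male Sprague–Dawley rats (two per group) were fasted overnight. They received inhibitor or saline ip at 1.5 mmol/kg 1 h before and again after ip [¹⁴C]NDEA (28 mg/kg, 5 μCi/kg). Animals were then kept 24 h in an all-glass metabolism cage with air flow of 32 L/h. Exhaled air was dried over H₂SO₄, ¹⁴CO₂ was trapped in 1 N NaOH and counted, and the result is expressed as % of the given dose.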

Experiment [10] concerns Rattus norvegicus. In words: Tested for exhalation of 14CO2 of compound (1.5mmol/kg, ip) was administered 1 h before and 5 h after the treatment of [14C]NDEA (28 mg/kg, 5 microCi/kg, ip) in experiment number 2. Format: functional. An outline of the steps: as §2
Experiment [11] relates to Rattus norvegicus. The experiment can be described thus: Tested for unchanged NDEA 24 h administration of [14C]-NDEA in urine in experiment number 1. Format: functional. An outline of the steps: (§3)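 Male Sprague–Dawley rats, fasted overnight, two per group. Inhibitor 1.5 mmol/kg ip or saline, then [14C]NDEA 28 mg/kg (5 μCi/kg) ip 1 h later, then a second inhibitor dose. Rats kept 24 h in all-glass metabolism cages, urine collected into ice-cold flask with NaOH. Total urinary radioactivity and unchanged [14C]NDEA measured after extraction with internal standard; given as % of dose.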

Experiment [12] concerns Rattus norvegicus. The experiment can be described thus: Tested for urinary excretion of radioactivity of compound (1.5mmol/kg, ip) was administered 1 hr before and 5 hr after the treatment of [14C]-NDEA (28 mg/kg, 5 microCi/kg, ip) in experiment number 1. Format: functional, organism-based. An outline of the steps: as §3
The subject of experiment [13] is Rattus norvegicus. In words: Tested for urinary excretion of radioactivity of compound (1.5 mmol/kg, ip) was administered 1 h before and 5 h after the treatment of [14C]-NDEA (28 mg/kg, 5 microCi/kg, ip) in experiment number 2. The class given is functional, organism-based. An outline of the steps:
as §3

As to `CCN(CC)C(=S)[S-].[Na+]` [DITIOCARB SODIUM], the Acetaldehyde in the experiment listed under Rattus norvegicus [1] is 0 nM (mg of protein)-1; in the experiment filed under Rattus norvegicus [2], 2.2 nM (mg of protein)-1; in the experiment listed under Rattus norvegicus [3] it was 0.6 nM (mg of protein)-1; in the experiment listed under Rattus norvegicus [4], 0.06 nM (mg of protein)-1. Besides, the Formaldehyde in the experiment listed under Rattus norvegicus [5] was 4.8 nM (mg of protein)-1; in the experiment filed under Rattus norvegicus [6] it was 0.6 nM (mg of protein)-1; in the experiment filed under Rattus norvegicus [7], 0.3 nM (mg of protein)-1; in the experiment listed under Rattus norvegicus [8], 0 nM (mg of protein)-1. The “Exhal+B1718ation of 14CO2” value turned out to be 17.2% in the experiment with Rattus norvegicus [9] and 20.5% in the experiment on Rattus norvegicus [10]. Also, the “Unchanged NDEA” value with Rattus norvegicus [11] is listed as 15.7%. For the same compound, the Radioactivity in urine with Rattus norvegicus [12] was 20.7%; in the experiment on Rattus norvegicus [13] it was 17.8%.
